The structures appear in SMILES notation. Active and inactive are the calls of the source. The calls are words filed in the database; no cut-off is given here.

The record followed here is ChEMBL document CHEMBL4819003, “Optimization of novel oxidative DIMs as Nur77 modulators of the Nur77-Bcl-2 apoptotic pathway” (Eur J Med Chem, 2021).

For assay [1], the target named is T1, Nuclear receptor subfamily 4immunitygroup A member 1 (Homo sapiens, UniProt P22736). The assay is described as follows: Modulation of Myc-Nur77 (unknown origin) transfected in human HEK293T cells assessed as induction of Myc-Nur77 mitochondrial targeting by measuring increase in Myc-Nur77 accumulation in mitochondria at 0.5 uM measured after 2 hrs by western blot analysis. The settings on record: filed as modulator. An outline of the steps: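 HEK293T cells transfected with Myc-Nur77 were exposed to 0.5 μM compound for 2 h. Cells were homogenised in sucrose Buffer D; 500 g then 5000 g spins gave a mitochondrial pellet. Whole-cell and mitochondrial fractions were western blotted for Myc-Nur77, with PARP and Tom20 as fraction-purity markers.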
(In general: A western blot detects proteins with antibodies after separation by electrophoresis.)

For assay [2], the system named is MDA-MB-231. Kind of assay: Induction of apoptosis in human MDA-MB-231 cells assessed as PARP cleavage at 0.5 uM measured after 6 hrs by western blot assay. It counts as functional, cell-based. An outline of the steps: (§1)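 Cells exposed to 0.5 µM for 6 h. Lysates resolved by SDS-PAGE and blotted to PVDF, blocked in 5% milk/TBST, probed with primary antibodies at 1:1000, ECL detection. Apoptosis scored as the densitometric ratio of cleaved PARP band to intact PARP band; mean ± SD, n = 3.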

The test system of assay [3] is HCT-116. Kind of assay: Induction of apoptosis in human HCT-116 cells assessed as PARP cleavage at 0.5 uM measured after 6 hrs by western blot assay. It counts as functional, cell-based. An outline of the steps:
as §1

For assay [4], the system named is BT-549. Kind of assay: Induction of apoptosis in human BT-549 cells assessed as PARP cleavage at 0.5 uM measured after 6 hrs by western blot assay. It counts as functional, cell-based. In short, it runs like this:
as §1

Assay [5] has as its system SW-620. Kind of assay: Induction of apoptosis in human SW-620 cells assessed as PARP cleavage at 0.5 uM measured after 6 hrs by western blot assay. Format: functional, cell-based. An outline of the steps:
as §1

For assay [6], the system named is MEF. Kind of assay: Induction of apoptosis in wild type mouse MEF cells assessed as PARP cleavage at 0.5 uM measured after 6 hrs by western blot assay. Format: functional, cell-based. In short, it runs like this: (§2)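 Wild-type, Nur77−/− or Bcl-2−/− mouse embryonic fibroblasts grown in DMEM with 10% FBS and treated with 0.5 µM for 6 h. PARP cleavage detected by western blot, primary antibodies at 1:1000, ECL.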

Assay [7] has as its target T1, Nuclear receptor subfamily 4immunitygroup A member 1. Kind of assay: Modulation of Myc-Nur77-LBD (unknown origin) transfected in human HEK293T cells assessed as induction of Myc-Nur77 mitochondrial targeting by measuring increase in Myc-Nur77 accumulation in mitochondria at 0.5 uM measured after 2 hrs by Mito-tracker dye based confocal microscopy method. The settings on record: filed as modulator. An outline of the steps:
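HEK293T cells transfected with Myc-Nur77-LBD were given 0.5 μM compound for 2 h, stained with Mito-Tracker and immunostained. Nur77 mitochondrial localisation was visualised by confocal microscopy.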

Assay [8] concerns MEF. Kind of assay: Induction of apoptosis in mouse MEF cells deficient in Bcl2 assessed as PARP cleavage at 0.5 uM measured after 6 hrs by Western blot assay. It counts as functional, cell-based. In short, it runs like this: as §2
The test system of assay [9] is Mus musculus. Kind of assay: Antitumour activity against FVB/N mammary tumor MMTV-PyMT mouse model assessed as inhibition of tumour growth at 3 mg/kg, po administered daily for 14 days. Format: functional, organism-based. The settings on record: time 14.0 day. An outline of the steps:
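Female MMTV-PyMT transgenic mice (FVB/N background), 12 weeks old, randomized n = 6 per group; daily oral gavage 3 mg/kg for 14 days. Dosing solution: DMSO stock diluted in normal saline with 5.0% (V/V) Tween-80 to 3 mg/mL. Tumours weighed at end; mean ± SD, Student's t-test versus untreated controls.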

The subject of assay [10] is MDA-MB-231. Kind of assay: Cytotoxicity against human MDA-MB-231 cells assessed as inhibition of cell growth measured after 24 hrs by MTT assay. The settings on record: MDA-MB-231, 24 h. Format: functional, cell-based. In short, it runs like this:
(§3)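 MTT viability assay, 24 h exposure to a concentration series, 10^4 cells/well. Cancer lines were in DMEM (BT549, MDA-MB-231) or RPMI-1640 (HCT116, SW620) with 10% FBS. MCF10A and NCM460 were in DMEM with 20% FBS and 10 ng/ml EGF. MTT at 5 mg/mL for 4 h at 37 °C, formazan dissolved in DMSO, A490. IC50 from curve fit; mean ± SD, at least 6 experiments.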
In general terms: Tetrazolium dyes change colour on reduction, which living cells bring about.

Assay [11] concerns BT-549. The assay is described as follows: Cytotoxicity against human BT-549 cells assessed as inhibition of cell growth measured after 24 hrs by MTT assay. Format: functional, cell-based. The settings on record: BT-549, 24 h. In short, it runs like this: as §3
In assay [12] the test system is MCF-10A. Kind of assay: Cytotoxicity against human MCF-10A cells assessed as inhibition of cell growth measured after 24 hrs by MTT assay. Format: cell-based. The settings on record: Homo sapiens, MCF-10A, 24 h. In short, it runs like this: as §3
The test system of assay [13] is HCT-116. The assay is described as follows: Cytotoxicity against human HCT-116 cells assessed as inhibition of cell growth measured after 24 hrs by MTT assay. It counts as functional, cell-based. The conditions noted are these: Homo sapiens, HCT-116, 24 h. An outline of the steps:
as §3

For assay [14], the system named is SW-620. Kind of assay: Cytotoxicity against human SW-620 cells assessed as inhibition of cell growth measured after 24 hrs by MTT assay. The settings on record: SW-620, 24 h. It counts as functional, cell-based. In short, it runs like this:
as §3

Assay [15] concerns NCM460. The assay is described as follows: Cytotoxicity against human NCM460 cells assessed as inhibition of cell growth measured after 24 hrs by MTT assay. Format: cell-based. The settings on record: Homo sapiens, NCM460, 24 h. An outline of the steps:
as §3

Assay [16] addresses T1, Nuclear receptor subfamily 4immunitygroup A member 1. The assay is described as follows: Binding affinity to recombinant human N-terminal His-tagged Nur77-LBD (367 to 598 residues) expressed in Escherichia coli BL21 DE3 by flourescence quenching assay. An outline of the steps: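 Human Nur77-LBD (367–598), N-terminal His tag, pET15b in E. coli BL21 DE3, Ni resin purified. Nur77-LBD at 1 µM in PBS in a quartz cell, titrated with compound over 0.01–1 µM at 25 °C. Excitation 280 nm, emission scanned 300–500 nm; peak intensity at 330 nm versus compound concentration fitted to a reported formula for Kd.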

For assay [17] the target is unchanged. Kind of assay: Binding affinity to recombinant human N-terminal His-tagged Nur77-LBD (367 to 598 residues) expressed in Escherichia coli BL21 DE3 by surface plasmon resonance assay. An outline of the steps:
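His-tagged human Nur77-LBD (367–598) from E. coli BL21 DE3, diluted to 0.05 mg/mL in 10 mM NaAc pH 5.0 and amine-coupled to a CM5 chip (~9000 RU). Compounds at 0.01–5 µM in PBS with 0.4% DMSO, 25 °C, 30 µL/min; 150 s association, 420 s dissociation, regeneration with 10 mM glycine-HCl pH 2.5. Reference- and blank-subtracted; Kd from global 1:1 kinetic fit.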
On the technique in general: Surface plasmon resonance follows binding to a sensor surface in real time, without labels.

Assay [18] deals with MEF. Kind of assay: Induction of apoptosis in mouse MEF cells lacking Nur77 assessed as PARP cleavage at 0.5 uM measured after 6 hrs by western blot assay. Format: functional, cell-based. In short, it runs like this:
as §2

T1 sequence (P22736 whole entry): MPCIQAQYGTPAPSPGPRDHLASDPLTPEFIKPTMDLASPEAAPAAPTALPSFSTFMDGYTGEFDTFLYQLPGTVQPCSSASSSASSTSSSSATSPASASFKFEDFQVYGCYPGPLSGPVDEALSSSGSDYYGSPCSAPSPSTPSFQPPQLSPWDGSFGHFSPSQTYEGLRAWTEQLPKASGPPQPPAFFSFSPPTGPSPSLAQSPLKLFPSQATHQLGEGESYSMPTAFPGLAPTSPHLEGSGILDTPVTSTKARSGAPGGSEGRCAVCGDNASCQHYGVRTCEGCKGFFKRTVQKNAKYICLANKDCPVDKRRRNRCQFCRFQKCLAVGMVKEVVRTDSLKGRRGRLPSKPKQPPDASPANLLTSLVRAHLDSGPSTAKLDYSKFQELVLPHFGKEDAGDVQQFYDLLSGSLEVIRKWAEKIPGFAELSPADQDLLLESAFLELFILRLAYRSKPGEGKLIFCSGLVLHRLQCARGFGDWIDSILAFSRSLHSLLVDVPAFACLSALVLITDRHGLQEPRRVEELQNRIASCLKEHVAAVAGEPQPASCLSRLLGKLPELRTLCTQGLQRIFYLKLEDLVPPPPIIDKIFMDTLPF

As for `FC(F)(F)c1ccc([C+](c2c[nH]c3ccccc23)c2c[nH]c3ccccc23)cc1`, the result in assay [1], in assay [2], in assay [3], in [4], in assay [5] and in assay [6] was Active. Also, the result in [7] and in assay [9] was Active. Besides, the result in assay [8] was inactive.
For `CCn1cc([C+](c2ccc(C(F)(F)F)cc2)c2c[nH]c3ccccc23)c2ccccc21`, the result in [2], in [3] and in assay [6] was Active. The half-inhibitory concentration (IC50) amounted to 80 nM in assay [10]; 50 nM in [11]; 1500 nM in assay [12]; 100 nM in assay [13]; 100 nM in assay [14]; 3080 nM in assay [15]. The Kd in assay [16] stood at 66 nM; in [17], 36 nM. In addition, the result in assay [18] and in [8] was inactive.

For orientation: IC50 means the midpoint of a concentration-inhibition curve. The Kd is the free concentration of one partner at which half of the binding sites on the other are occupied at equilibrium, for simple one-to-one binding.
